One data set has as its target Glucagon receptor (Mus musculus, UniProt Q61606). As to the kind of experiment: Antagonist activity at mouse GCGR expressed in CHO cells assessed as inhibition of glucagon-induced cAMP accumulation preincubated for 30 mins prior to glucagon challenge measured after 30 mins post glucagon challenge by liquid scintillation counter. The data set is classed as functional, cell-based. The procedure, abridged: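 CHO cells stably expressing the receptor were grown 3–4 days in IMDM with 10% FBS, 1 mM L-glutamine, pen-strep and 500 ug G418/mL, lifted enzyme-free and resuspended in stimulation buffer. They were preincubated 30 min with compound (final 5% DMSO), then stimulated with glucagon (250 pM) for 30 min at room temperature. Kit detection buffer was added for 3 h and bound radioactivity counted. IC50 is mean ± SD where N ≥ 2.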
(Changes in cAMP serve as a functional read-out for many G protein-coupled receptors.)

For data set [1], the target named is T1, Vasoactive intestinal polypeptide receptor 2 (Homo sapiens, UniProt P41587).
T1 sequence (P41587 whole entry): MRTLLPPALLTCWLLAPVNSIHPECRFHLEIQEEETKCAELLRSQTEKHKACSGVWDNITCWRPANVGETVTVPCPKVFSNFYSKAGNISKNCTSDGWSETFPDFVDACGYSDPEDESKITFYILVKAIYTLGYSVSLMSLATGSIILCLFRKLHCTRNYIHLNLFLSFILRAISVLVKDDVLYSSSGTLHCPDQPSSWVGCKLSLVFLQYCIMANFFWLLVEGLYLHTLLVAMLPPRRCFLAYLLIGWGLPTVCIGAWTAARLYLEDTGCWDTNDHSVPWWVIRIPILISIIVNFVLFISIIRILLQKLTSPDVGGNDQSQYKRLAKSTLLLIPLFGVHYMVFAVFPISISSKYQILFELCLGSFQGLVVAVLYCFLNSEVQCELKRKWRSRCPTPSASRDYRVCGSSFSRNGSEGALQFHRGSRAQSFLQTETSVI
As to the kind of experiment: Antagonist activity at human VPAC2 expressed in CHO cells assessed as inhibition of glucagon-induced cAMP accumulation preincubated for 30 mins prior to glucagon challenge measured after 30 mins post glucagon challenge by liquid scintillation counter. The format is functional, cell-based.

In another data set the target is Cytochrome P450 2C9 (Homo sapiens, UniProt P11712). As to the kind of experiment: Inhibition of human CYP2C9 in liver microsomes assessed as diclofenac 4'-hydroxylation after 48 hrs. The data set is classed as ADME, Microsome. The procedure, abridged:
(§1)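 Human liver microsomes were used with marker activities: phenacetin O-deethylation for 1A2, bupropion hydroxylation for 2B6, paclitaxel 6α-hydroxylation for 2C8, diclofenac 4′-hydroxylation for 2C9, dextromethorphan O-demethylation for 2D6 and chlorzoxazone […]-hydroxylation for 2E1. IC50 in μM is given as mean ± SD.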

The target in a further data set is Cytochrome P450 2B6 (Homo sapiens, UniProt P20813). Kind of data set: Inhibition of human CYP2B6 in liver microsomes assessed as bupropion hydroxylation after 48 hrs. The format is ADME, Microsome. The procedure, abridged: as §1
Chain of Cytochrome P450 2B6 (P20813 whole entry): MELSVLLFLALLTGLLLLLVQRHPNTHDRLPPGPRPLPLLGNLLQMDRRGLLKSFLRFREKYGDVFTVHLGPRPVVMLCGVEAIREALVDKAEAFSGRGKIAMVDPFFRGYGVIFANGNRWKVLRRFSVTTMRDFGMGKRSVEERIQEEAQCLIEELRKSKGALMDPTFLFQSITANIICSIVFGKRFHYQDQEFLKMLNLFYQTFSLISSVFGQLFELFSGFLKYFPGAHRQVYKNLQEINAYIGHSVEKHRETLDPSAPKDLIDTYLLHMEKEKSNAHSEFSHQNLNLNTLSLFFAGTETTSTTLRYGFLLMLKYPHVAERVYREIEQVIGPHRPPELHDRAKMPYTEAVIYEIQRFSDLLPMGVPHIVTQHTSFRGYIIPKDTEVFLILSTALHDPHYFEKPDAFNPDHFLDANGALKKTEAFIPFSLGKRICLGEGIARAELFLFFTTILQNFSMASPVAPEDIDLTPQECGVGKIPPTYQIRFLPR
For a further data set, the target named is Cytochrome P450 2E1 (Homo sapiens, UniProt P05181). Kind of data set: Inhibition of human CYP2E1 in liver microsomes assessed as chlorzoxazone […]-hydroxylation after 48 hrs. The data set is classed as ADME, Microsome. The procedure, abridged:
as §1
(In general: Liver microsomes are vesicles of endoplasmic reticulum, rich in cytochrome P450 enzymes.)

Data set [2] in a line: Volume of distribution at steady state in rat at 2 mg/kg, iv and 2 mg/kg, po. The data set is classed as ADME, organism-based. As to conditions: in vivo, read-out: Vdss. The procedure, abridged: (§2)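 IV/PO pharmacokinetic study with plasma clearance, Vdss and oral bioavailability derived. Doses were rat 2/2, dog 0.5/0.5 and rhesus 0.5/2 mg/kg. The oral dose was a suspension in 0.5% aqueous methylcellulose.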

A short description of data set [3]: Elimination half life in rat at 2 mg/kg, iv and 2 mg/kg, po. The format is ADME, organism-based. As to conditions: in vivo, read-out: beta t1/2 (converted). The procedure, abridged:
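PK used IV/PO doses of 1/2 mg/kg in mouse, 2/2 in rat, 0.5/0.5 in dog and 0.5/2 in monkey. The oral vehicle in mice was a solution in DMSO:Tween80:water (5:10:85 by volume); other species received a suspension in 0.5% aqueous methylcellulose. Mouse parameters came from blood concentrations. nAUC is dose-normalized oral AUC.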

Data set [4] in a line: Oral bioavailability in rat at 2 mg/kg. The note with it: in vivo. The format is ADME, organism-based. The procedure, abridged: as §2
Data set [5] is described as follows: Oral bioavailability in monkey at 2 mg/kg. As to conditions: rhesus monkey, in vivo. The format is ADME, organism-based, Macaca mulatta. The procedure, abridged:
as §2

The nature of data set [6]: Plasma protein binding in rat. The format is ADME, cell-free. As to conditions: read-out: PPB.
Data set [7] can be described thus: Drug uptake in mouse expressing human GCGR at 3 mg/kg, po measured at 60 mins. Also noted: dose 3 mg/kg, route oral. The data set is classed as ADME, organism-based. The note with it: in vivo, read-out: Drug uptake. The procedure, abridged:
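hGCGR mice were dosed orally at 3, 10 or 30 mpk 1 h before an IP glucagon challenge (15 μg/kg). […] Drug levels were determined at 60 min post dose.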

The subject of a further data set is Canis familiaris. As to the kind of experiment: Cardiovascular toxicity in anesthetized dog up to 10 mg/kg, iv. The data set is classed as organism-based, Canis lupus familiaris. Also noted: dose 10 mg/kg, route intravenous. As to conditions: in vivo. The procedure, abridged: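 Anesthetized dogs were given IV doses up to 10 mpk, and cardiovascular parameters and drug exposure were assessed.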

The species entered for a further data set is Mus musculus. As to the kind of experiment: Antidiabetic activity in GCGR knockout mouse assessed as increase in blood glucagon level relative to DIO mouse expressing human GCGR. The format is functional. The procedure, abridged:
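DIO hGCGR mice (humanized receptor) on high fat diet, with lean hGCGR mice as the reference group. Compound given in the high fat feed at 3 and 10 mpk per day for 11 days (n = 11−15). Blood glucagon and total GLP-1 measured on day 11 against vehicle controls. Postprandial plasma drug levels taken on day 5.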

The species named for the next data set is Homo sapiens. As to the kind of experiment: Reduction of plasma glucose level in type2 diabetic patients at 80 mg, qd relative to baseline. The format is functional.
A further data set has as its system Rattus norvegicus. As to the kind of experiment: Toxicity in rat at <= 100 mg/kg/day for 5 weeks by postmortem analysis. As to conditions: in vivo, 840 h. The data set is classed as organism-based. The procedure, abridged: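 Five-week rat safety study with daily dosing up to 100 mpk. Antemortem and postmortem findings were evaluated for treatment-related changes.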

Here are results for 1 compound from ChEMBL document CHEMBL2157898 (J Med Chem, 2012).

By IC50 is commonly meant the concentration that inhibits the measured activity by half. What is called bioavailability is the share of a dose that reaches the circulation, judged against a reference dose that is usually intravenous.

Molecules are shown by their SMILES.

Chain of Glucagon receptor (Q61606 whole entry): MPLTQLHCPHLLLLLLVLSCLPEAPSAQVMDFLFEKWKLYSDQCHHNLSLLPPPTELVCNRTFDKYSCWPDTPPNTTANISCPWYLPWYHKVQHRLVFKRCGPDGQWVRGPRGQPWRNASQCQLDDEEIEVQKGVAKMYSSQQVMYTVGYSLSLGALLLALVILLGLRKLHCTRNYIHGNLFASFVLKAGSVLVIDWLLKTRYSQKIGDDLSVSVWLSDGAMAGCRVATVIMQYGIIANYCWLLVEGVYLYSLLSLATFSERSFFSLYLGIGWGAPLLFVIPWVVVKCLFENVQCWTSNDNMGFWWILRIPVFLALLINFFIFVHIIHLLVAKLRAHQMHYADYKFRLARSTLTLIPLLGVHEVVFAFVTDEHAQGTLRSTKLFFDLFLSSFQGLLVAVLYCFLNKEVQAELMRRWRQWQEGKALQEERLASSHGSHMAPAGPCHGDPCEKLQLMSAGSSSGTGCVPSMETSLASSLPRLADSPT
Chain of Cytochrome P450 2C9 (P11712 whole entry): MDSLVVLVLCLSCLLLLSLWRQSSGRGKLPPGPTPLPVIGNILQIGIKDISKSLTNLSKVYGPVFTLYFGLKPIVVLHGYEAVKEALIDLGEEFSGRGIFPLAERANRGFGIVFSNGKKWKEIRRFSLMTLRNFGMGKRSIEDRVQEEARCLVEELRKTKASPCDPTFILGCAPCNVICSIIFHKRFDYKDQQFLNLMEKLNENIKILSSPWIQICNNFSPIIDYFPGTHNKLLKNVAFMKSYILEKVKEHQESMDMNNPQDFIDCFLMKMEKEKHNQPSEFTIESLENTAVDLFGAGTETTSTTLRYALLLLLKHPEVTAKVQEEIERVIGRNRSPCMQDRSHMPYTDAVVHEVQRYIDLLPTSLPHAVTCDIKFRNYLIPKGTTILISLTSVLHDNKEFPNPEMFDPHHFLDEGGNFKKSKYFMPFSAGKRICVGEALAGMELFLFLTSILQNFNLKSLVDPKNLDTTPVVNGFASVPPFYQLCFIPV
Chain of Cytochrome P450 2E1 (P05181 whole entry): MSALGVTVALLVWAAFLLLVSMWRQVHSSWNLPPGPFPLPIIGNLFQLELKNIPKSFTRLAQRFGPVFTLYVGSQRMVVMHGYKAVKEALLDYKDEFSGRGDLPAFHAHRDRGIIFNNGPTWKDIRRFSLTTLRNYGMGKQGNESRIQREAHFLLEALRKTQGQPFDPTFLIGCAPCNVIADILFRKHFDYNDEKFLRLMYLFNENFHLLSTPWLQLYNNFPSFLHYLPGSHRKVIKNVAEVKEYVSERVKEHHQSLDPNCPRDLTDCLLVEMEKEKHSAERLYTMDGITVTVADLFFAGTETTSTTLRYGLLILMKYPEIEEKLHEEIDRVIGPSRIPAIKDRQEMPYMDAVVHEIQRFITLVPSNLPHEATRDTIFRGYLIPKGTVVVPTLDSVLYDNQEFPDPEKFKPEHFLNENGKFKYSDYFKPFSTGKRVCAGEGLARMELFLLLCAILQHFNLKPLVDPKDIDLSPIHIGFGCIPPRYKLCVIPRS

Take `COc1ccc2cc(-c3cc(-c4cc(Cl)cc(Cl)c4)nn3[C@@H](C)c3ccc(C(=O)NCCC(=O)O)cc3)ccc2c1` [MK-0893]: the IC50 on Glucagon receptor was 0.122 µM; in [1] it was 12.8 µM; on Cytochrome P450 2C9, 14 µM; at Cytochrome P450 2B6 it was 23 µM; on Cytochrome P450 2E1 it was greater than 100 µM. Besides, the Vd in [2] worked out at 2.1 L/kg. The half-life in data set [3] is 5.9 h. Moreover, the bioavailability in data set [4] is 43%; in [5], 57%. Also, the fraction unbound in [6] is less than 0.01. In addition, in data set [7], the concentration at 1 h turned out to be 260 nM. Further, the Activity result was “Non-toxic” in the data set on Canis familiaris, 63 mg/dL in the data set filed under Homo sapiens and “Non-toxic” in the data set with Rattus norvegicus. Moreover, in the data set listed under Mus musculus, the “fold change (FC)” value is greater than 100.
